From ChEMBL document CHEMBL2086284, “(Z)-1-aryl-3-arylamino-2-propen-1-ones, highly active stimulators of tubulin polymerization: synthesis, structure-activity relationship (SAR), tubulin polymerization, and cell growth inhibition studies” (J Med Chem, 2012)
Calls of active or inactive are those of the source. The calls are words filed in the database; no cut-off is given here.

Columns and labels:
[1] = tested on: K562; test: Cytotoxicity against human K562 cells after 96 hrs by trypan blue exclusion assay; format: functional, cell-based; conditions: K562, 96 h
In short: (§1)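 Cells grown in DMEM or RPMI with 10% FBS and penicillin-streptomycin. Seeded at 1.0 × 10^5 cells/mL/well in 6-well dishes; compounds were added 24 h later at various concentrations. Viable cells were counted by trypan blue exclusion from duplicate wells after 96 h of treatment, giving a dose-response endpoint.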

[2] = tested on: DU-145; test: Cytotoxicity against androgen receptor-deficient human DU145 cells after 96 hrs by trypan blue exclusion assay; format: functional, cell-based; conditions: DU-145, 96 h; in short: as §1
[3] = Cytotoxicity against human MESSA/DX5 cells after 96 hrs by trypan blue exclusion assay; format: functional, cell-based; conditions: MES-SA/Dx5, 96 h; in short: as §1
[4] = tested on: HeLa; test: Induction of mitotic arrest in human HeLa cells assessed as unbound chromosome outside metaphase plate at 0.005 uM after 18 hrs by FITC-conjugated DAPI staining based fluorescence microscopy; format: functional, cell-based
In short: (§2)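 HeLa grown on glass coverslips and exposed for 18 h to test agent (0.25 or 0.5 μM), paclitaxel or vincristine (0.005 μM), or DMSO. Cells were fixed in 4% paraformaldehyde, blocked, permeabilised, and stained with FITC anti-α-tubulin (1:400) and then DAPI (0.5 ug/mL). Mitotic spindles or interphase cytoplasmic microtubules were scored by fluorescence microscopy at 100x.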

[5] = tested on: HeLa; test: Inhibition of cytoplasmic microtubule polymerization in human HeLa cells at 0.005 uM after 18 hrs by FITC-conjugated DAPI staining based fluorescence microscopy; format: cell-based; in short: as §2
[6] = Cytotoxicity against human MES-SA cells after 96 hrs by trypan blue exclusion assay; format: functional, cell-based; in short: as §1
[7] = Drug resistant, ratio of IC50 for human MESSA/DX5 cells to IC50 for human MESSA cells; format: functional, MES-SA
In short: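 MES-SA uterine sarcoma cells and the P-glycoprotein-expressing multidrug-resistant MES-SA/DX5 sub-line were grown in DMEM or RPMI with 10% FBS. Cells were plated in 6-well dishes at 1.0 × 10^5 cells/mL/well, dosed at various concentrations 24 h later, and exposed for 96 h. Viable cells were counted by trypan blue exclusion from duplicate wells. The resistant/parental IC50 ratio was taken.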

SMILES	IC50 [1]	IC50 [2]	also measured
COc1cc(C(=O)/C=C\Nc2ccc3[nH]ccc3c2)c(Br)c(OC)c1OC	200 nM	150 nM	–
CC(=O)O[C@H]1C(=O)[C@@]2(C)[C@H]([C@H](OC(=O)c3ccccc3)[C@]3(O)C[C@H](OC(=O)[C@H](O)[C@@H](NC(=O)c4ccccc4)c4ccccc4)C(C)=C1C3(C)C)[C@]1(OC(C)=O)CO[C@@H]1C[C@@H]2O [PACLITAXEL]	–	–	IC50 [3]: 750 nM; Activity [4]: Active; inhibition [5]: inactive; IC50 [6]: 4 nM; Ratio IC50 [7]: >100
COc1cc(C(=O)/C=C\Nc2ccc3[nH]c(C)cc3c2)cc(OC)c1OC	750 nM	600 nM	–
COc1ccc(N/C=C\C(=O)c2ccc(OC)cc2)cc1	100000 nM	75000 nM	–
COc1cc(C(=O)/C=C\Nc2ccccc2O)c(Br)c(OC)c1OC	200 nM	250 nM	–
COc1ccc(N/C=C\C(=O)c2cc(OC)c(OC)c(OC)c2)cc1N	250 nM	100 nM	–
COc1cc(OC)c(C(=O)/C=C\Nc2cc(OC)c(OC)c(OC)c2)c(OC)c1	75000 nM	35000 nM	–
COc1ccc(N/C=C\C(=O)c2cc(OC)c(OC)c(OC)c2)cc1O	100 nM	100 nM	–
